m5-HT2A agonist – mouse Htr2a agonists via beta-arrestin recruitment, primary screen, cell-based, luminescence. activation, % at 7.6 µM. 0.66% of 360,000 active. 5-hydroxytryptamine receptor 2A (Mus musculus), P35363. CHO-K1 mHTR2A beta-arrestin complementation; percent of 30 µM serotonin response;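 active = activation above a run cutoff, the mean activation of all tested compounds plus 3 SD, cut at about 14% in these data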;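 note: 0% = plate median of compound wells and 100% = 30 µM serotonin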
Hep lipid drop – inhibitors of hepatocyte lipid droplet formation, primary screen, imaging, high-throughput imaging, BODIPY stain. AML12 mouse hepatocytes, oleate lipid droplets. inhibition, % at 6.5 µM. 0.4% of 240,000 active;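 active = lipid droplet intensity inhibited by at least 50%, with more than 500 cells counted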
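Material – AML12 mouse liver cells · Also added – oleate loading, 100 µM · Compound dosing – 6.5 µM single-point dosing · Times – overnight treatment with compound plus oleate · Measured by – fluorescence imaging, 20x objective, two fields per well · Read-out – percent inhibition of filter-corrected integrated lipid droplet intensity per well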
PREPL inhibitor – PREPL enzyme inhibitors, primary screen, biochemical, fluorescence polarization; Prolyl endopeptidase-like (Homo sapiens), Q4J6C6; recombinant PREPL, fluorescence polarization activity-based probe; inhibition, % at 5.96 µM; 0.68% of 320,000 active; AID 2751, 2010; in the data active = inhibition above about 43%;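 note: 0% = enzyme with DMSO and 100% = wells lacking enzyme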
Target sequence (Q4J6C6 whole entry, looked up): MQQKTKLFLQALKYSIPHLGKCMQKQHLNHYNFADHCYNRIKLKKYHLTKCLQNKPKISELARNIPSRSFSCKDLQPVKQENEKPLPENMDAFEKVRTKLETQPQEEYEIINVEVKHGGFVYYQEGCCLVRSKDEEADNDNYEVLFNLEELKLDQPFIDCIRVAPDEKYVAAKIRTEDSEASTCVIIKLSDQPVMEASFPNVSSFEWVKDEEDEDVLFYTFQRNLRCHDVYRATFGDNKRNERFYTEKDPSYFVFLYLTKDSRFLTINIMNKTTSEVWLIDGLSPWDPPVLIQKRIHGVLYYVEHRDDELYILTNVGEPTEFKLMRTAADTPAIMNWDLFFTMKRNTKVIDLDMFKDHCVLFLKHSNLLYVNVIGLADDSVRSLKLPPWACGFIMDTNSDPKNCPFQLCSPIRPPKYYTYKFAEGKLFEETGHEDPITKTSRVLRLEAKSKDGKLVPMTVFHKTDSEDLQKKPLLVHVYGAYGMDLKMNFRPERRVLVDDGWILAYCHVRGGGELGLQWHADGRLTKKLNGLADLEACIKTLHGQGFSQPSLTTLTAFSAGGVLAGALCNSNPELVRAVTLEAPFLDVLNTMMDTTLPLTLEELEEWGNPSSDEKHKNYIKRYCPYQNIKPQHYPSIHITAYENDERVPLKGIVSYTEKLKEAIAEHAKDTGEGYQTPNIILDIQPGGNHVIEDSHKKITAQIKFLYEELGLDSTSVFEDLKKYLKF
NTR1 ag – agonists of human NTR1, primary screen, imaging, U2OS cells, beta-arrestin-GFP, high content | Neurotensin receptor type 1 (Homo sapiens), P30989 | NTR1-U2OS beta-arrestin-GFP spot imaging, agonist mode | activation, % at 20 µM | 0.17% of 330,000 active | AID 493036, 2011;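 active = activation at or above 40% of the spot to cytoplasm intensity ratio, with at least 20 cells analyzed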;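 note: 0% = DMSO without peptide and 100% = 100 nM NTR1 peptide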
MC4R antagonist – MC4R antagonists of cAMP signaling, primary screen, cell-based, TR-FRET, antagonist arm of biased-ligand search; Melanocortin receptor 4 (Homo sapiens), P32245; MC4R-expressing cells, MTII-stimulated cAMP, LANCE TR-FRET; inhibition, % at 6.5 µM; 0.48% of 360,000 active; AID 540295, 2011;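 active = inhibition above its plate's cutoff, the mean of tested wells on that plate plus 3 SD, cut at about 29% in these data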;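 note: 0% = Melanotan II alone and 100% = Melanotan II plus saturating MCL0020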
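Assay system: U2OS cells stably expressing human melanocortin 4 receptor (MC4R) / Dosing: 6.5 µM / Timing: compound 30 min, challenge 1 h, detection 1 h / Measured by: Eu-cAMP/anti-cAMP TR-FRET, emission 671 nm / Replicates: singlicate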
MC4R ag barr – MC4R agonists recruiting beta-arrestin, primary screen, cell-based, luminescence, agonist arm of biased-ligand search; Melanocortin receptor 4 (Homo sapiens), P32245; U2OS MC4R beta-arrestin complementation; percent of melanotan II response, DMSO zero; activation, % at 8.9 µM; 0.98% of 360,000 active; AID 540308, 2011;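 active = activation above a per-plate cutoff, the mean activation of sample wells on that plate plus 3 SD, cut at about 8% in these data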
U2OS cAMP counter – nonselective cAMP signaling inhibitors, parental cells, counter-screen for MC4R biased antagonist project, cell-based, TR-FRET, U2OS, forskolin, triplicate | inhibition, % at 6.5 µM | shares compounds with MC4R antagonist | LANCE TR-FRET | AID 602193, 2012 | 26% of 1,600 active;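 active = mean inhibition over triplicates above the low-control well mean plus 3 SD, set per campaign, cut at about 13% in these data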;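 note: signal is single emission at 671 nm which falls as cellular cAMP rises; 0% = forskolin-stimulated wells and 100% = buffer without forskolin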
MC4R antag conf – MC4R cAMP antagonists, retest, confirmation, cell-based, TR-FRET | shares compounds with MC4R antagonist | MC4R-expressing cells, MTII-stimulated cAMP | inhibition, % at 6.5 µM | 27% of 1,600 active | AID 602195, 2012; in the data active = inhibition above about 29%;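 note: 0% = agonist stimulated wells alone and 100% = agonist stimulated wells plus saturating reference antagonist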
Active calls of the source: *; x = not tested or not shown; + = active, no number. The list is not random: actives were taken first. Their share in the collection is about 2.7%.

SMILES	m5-HT2A agonist	Hep lipid drop	PREPL inhibitor	NTR1 ag	MC4R antagonist	MC4R ag barr	U2OS cAMP counter	MC4R antag conf
OCCC1CN(Cc2ccccn2)CCN1C1CCCC1 (configuration not stated)	1	-6	0	0	37*	0	21*	9
CCN(CC)C(=O)C(C)N(C#N)c1nc(Cl)nc(N(C)C)n1 (configuration not stated)	-3	-1	2	0	43*	-2	11	28
CCN(CC(=O)Nc1ccc(OC)cc1)C(=O)c1ccc(N2C(=O)CCC2=O)cc1	3	x	7	-1	-1	1	x	x
CCOC(=O)Cn1c(=O)oc2cc(S(=O)(=O)N3CCc4ccccc43)ccc21	1	x	3	9	30*	1	11	13
Cc1ccc2c(c1)CCCN2C(=O)c1ccncc1	-1	30	2	1	29*	1	-5	4
Cc1cccc(C(=O)NC2=NCCS2)c1	0	-8	1	-1	33*	1	-1	4
NS(=O)(=O)c1ccc(NC(=O)COC(=O)CSc2n[nH]c(-c3ccccc3)n2)cc1	1	x	2	-1	39*	-1	9	-3
Cc1ccnc(NC(=O)c2cnc(Cl)c(Cl)c2)c1	3	3	6	-2	32*	-1	18*	22
Cc1ccc(-c2csc(NC(=O)N3CCOCC3)n2)cc1	-5	0	4	3	-3	-1	x	x
NS(=O)(=O)c1ccc(NC(=O)c2ccc(S(=O)(=O)N3CCCCCC3)cc2)cc1	-2	x	2	0	8	1	x	x
COc1ccc(C(=O)/C=C/C(=O)N(CC(=O)NC2CCCCC2)Cc2ccc(F)cc2)c(O)c1	0	-52	x	x	29*	-4	6	12
COc1ccc(CN2C(=O)C(CC(=O)NCCc3ccccn3)CC(C(=O)N3CCOCC3)=C2C)cc1 (configuration not stated)	-1	x	x	x	x	x	x	x
Cc1ccccc1Nc1nc(N)nc(CN2CCN(C(=O)c3ccccc3)CC2)n1	-3	27	6	-1	0	-2	x	x
Cc1ccc(F)c(CNC(=O)C2(C)CCCN2C(=O)C(C)C)c1F (configuration not stated)	7	x	x	x	-3	0	x	x
CCCCCCOC(=O)CCc1c(C)nc(N)[nH]c1=O	-2	1	0	-2	-5	-2	x	x
CCN1C(=NCC(C)C)N[C@@H](c2cccc(F)c2)C(C(=O)OC)=C1C	-6	7	17	0	3	0	x	x
CCOC(=O)N1CCN(C(=S)NC(=O)c2ccc(F)c(F)c2)CC1	2	0	12	-2	26	0	x	x
O=C(NC1CCCCC1)C(c1ccc(F)cc1)N(C(=O)c1csnn1)C1CC1 (configuration not stated)	8	-1	-1	2	7	1	x	x
O=C(/C(=C\c1ccccc1)c1nc2ccccc2[nH]1)c1ccc(Cl)cc1	-5	-40	-9	16	4	1	x	x
COC(=O)c1cc2ccc(OC)cc2c2cc(OC)c(OC)cc12	6	x	9	12	34*	2	4	12
C=CCn1nnnc1-c1cccc(Cl)c1	1	-3	6	2	34*	0	5	4
CCOC(=O)C1CCCN(C(=O)Cn2nc(C)c3c(C)n(-c4ccccc4)nc3c2=O)C1 (configuration not stated)	5	-12	22	-1	4	0	x	x
O=[N+]([O-])c1ccc(Sc2cccc[n+]2[O-])c2nonc12	-13	-200	x	x	48*	-3	42*	60*
COc1ccc(C2CC(c3ccccc3)Nc3nc(NS(C)(=O)=O)nn32)cc1 (configuration not stated)	4	5	41	0	14	0	x	x
CC(C)CC1NC(=O)N(Cc2nc3ccccc3s2)C1=O (configuration not stated)	-2	-3	-2	2	-1	-1	x	x
SMILES	m5-HT2A agonist	Hep lipid drop	PREPL inhibitor	NTR1 ag	MC4R antagonist	MC4R ag barr	U2OS cAMP counter	MC4R antag conf
COc1cc(C=C2C(=O)C=CC2=O)ccc1O	13	x	x	x	x	x	x	x
Cn1ncc([N+](=O)[O-])c1C(=O)NC1CCCCC1	-1	2	-4	2	3	0	x	x
COCCNc1nc2c(c(=O)n(Cc3cccc(Br)c3)c(=O)n2C)n1C	-2	x	22	1	17	0	x	x
COc1cc(OC)cc(C(=O)Nc2ccccc2-c2nnn(CC(=O)Nc3cc(C)on3)n2)c1	4	11	9	9	30*	8.8*	6	14
C#CCOCCOCCOCCNc1nc(N2CCN(C(=O)CCCCCCCCCCNC(=O)[C@H]([C@@H](C)CC)n3cc(CCCCN=C(N)N)nn3)CC2)nc(N2CCN(C(=O)CCCCCCCCCCNC(=O)[C@@H]([C@H](C)O)n3cc(C)nn3)CC2)n1	1	x	38	9	38*	-1	19*	55*
Cc1cccc(N2CC(C(=O)Nc3ccc(S(=O)(=O)N4CCOCC4)cc3)CC2=O)c1 (configuration not stated)	-4	2	-3	0	30*	2	1	5
NS(=O)(=O)c1ccc(CNC(=O)c2cc(-c3ccccn3)nc3ccc(Cl)cc23)cc1	-3	-6	-3	0	30*	-2	12	13
Cc1ccc(NC(=O)c2ccccc2CCc2ccccc2)c(C)c1	-2	x	-23	2	8	4	x	x
O=C(O)c1cc(-c2ccc(Br)s2)nc2ccccc12	4	1	x	-1	+	0	185*	+
CC(=O)N(C1=C(N)C(=O)c2ccccc2C1=O)C(C)C	0	25	-3	0	8	-1	x	x
Cc1c(C(=O)NCc2ccc(F)cc2)oc2ccc(S(=O)(=O)N3CCOCC3)cc12	4	-2	3	-1	32*	2	-1	-1
